Source: ChEMBL document CHEMBL4270486, “Anti-inflammatory Activity of Natural Geranylated Flavonoids: Cyclooxygenase and Lipoxygenase Inhibitory Properties and Proteomic Analysis” (J Nat Prod, 2017)
Active and inactive are the calls of the source. The calls are words filed in the database; no cut-off is given here.

Legend:
[1] = biological target: T1, Prostaglandin G/H synthase 2 (Homo sapiens, UniProt P35354); experiment: Inhibition of human recombinant COX2 assessed as reduction in PGE2 formation pre-incubated for 5 mins before arachidonic acid addition and measured after 20 mins by ELISA
T1 sequence (P35354 whole entry): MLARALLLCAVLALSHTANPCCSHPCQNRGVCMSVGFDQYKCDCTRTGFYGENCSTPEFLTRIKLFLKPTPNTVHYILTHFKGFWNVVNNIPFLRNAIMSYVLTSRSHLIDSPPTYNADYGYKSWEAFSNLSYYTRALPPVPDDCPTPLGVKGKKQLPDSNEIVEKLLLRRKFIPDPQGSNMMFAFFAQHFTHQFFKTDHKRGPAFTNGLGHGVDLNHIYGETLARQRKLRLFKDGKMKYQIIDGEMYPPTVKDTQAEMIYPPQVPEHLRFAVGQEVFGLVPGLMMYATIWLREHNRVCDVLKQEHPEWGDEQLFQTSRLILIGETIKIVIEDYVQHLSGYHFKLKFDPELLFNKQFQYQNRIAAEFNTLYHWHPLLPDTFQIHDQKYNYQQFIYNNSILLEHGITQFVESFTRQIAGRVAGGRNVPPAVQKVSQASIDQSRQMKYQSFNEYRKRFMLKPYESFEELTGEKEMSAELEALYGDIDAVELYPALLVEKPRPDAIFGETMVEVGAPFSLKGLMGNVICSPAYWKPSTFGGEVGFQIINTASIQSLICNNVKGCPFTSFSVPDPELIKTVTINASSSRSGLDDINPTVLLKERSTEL

[2] = biological target: T2, Prostaglandin G/H synthase 2 (Homo sapiens) (UniProt P35354); experiment: Inhibition of human recombinant COX2 assessed as reduction in PGE2 formation at 20 uM pre-incubated for 5 mins before arachidonic acid addition and measured after 20 mins by ELISA
T2 sequence (whole entry): T1 sequence (P35354 whole entry)
Outline: (§1)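 COX-1 from ram seminal vesicles (1 unit) or human recombinant COX-2 (0.5 unit) in 100 mM Tris pH 8.0 with 5 μM hematin, 18 mM L-epinephrine and 50 μM Na2EDTA. Compound in DMSO preincubated 5 min at room temperature. Arachidonic acid added, 20 min at 37 °C, stopped with formic acid. PGE2 by ELISA (A405).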

[3] = biological target: T3, Prostaglandin G/H synthase 1 (Ovis aries, UniProt P05979); experiment: Inhibition of ram seminal vesicle COX1 assessed as reduction in PGE2 formation pre-incubated for 5 mins before arachidonic acid addition and measured after 20 mins by ELISA; outline: as §1
T3 sequence (P05979 whole entry): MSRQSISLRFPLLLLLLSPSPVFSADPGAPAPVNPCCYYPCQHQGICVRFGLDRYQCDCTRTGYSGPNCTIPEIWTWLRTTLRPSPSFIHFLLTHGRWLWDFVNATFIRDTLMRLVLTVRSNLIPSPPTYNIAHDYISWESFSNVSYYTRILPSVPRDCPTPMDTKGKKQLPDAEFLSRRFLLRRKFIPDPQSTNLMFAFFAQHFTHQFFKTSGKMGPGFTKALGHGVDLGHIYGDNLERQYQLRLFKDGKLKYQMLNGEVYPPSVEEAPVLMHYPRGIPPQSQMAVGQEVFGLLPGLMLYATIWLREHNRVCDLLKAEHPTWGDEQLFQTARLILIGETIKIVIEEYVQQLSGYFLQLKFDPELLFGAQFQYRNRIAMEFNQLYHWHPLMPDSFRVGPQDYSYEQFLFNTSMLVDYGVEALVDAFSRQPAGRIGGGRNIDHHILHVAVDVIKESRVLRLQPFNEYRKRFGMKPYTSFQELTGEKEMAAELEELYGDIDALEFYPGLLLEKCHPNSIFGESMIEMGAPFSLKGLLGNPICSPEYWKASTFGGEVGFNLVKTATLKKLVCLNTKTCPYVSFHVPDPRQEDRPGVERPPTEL

[4] = Selectivity index, ratio of IC50 for ram seminal vesicle COX1 to IC50 for human recombinant COX2
[5] = biological target: T4, Polyunsaturated fatty acid 5-lipoxygenase (Homo sapiens, UniProt P09917); experiment: Inhibition of human recombinant 5-LOX assessed as reduction in leukotriene B4 production pre-incubated for 10 mins before arachidonic acid addition and measured after 10 mins by ELISA
T4 sequence (P09917 whole entry): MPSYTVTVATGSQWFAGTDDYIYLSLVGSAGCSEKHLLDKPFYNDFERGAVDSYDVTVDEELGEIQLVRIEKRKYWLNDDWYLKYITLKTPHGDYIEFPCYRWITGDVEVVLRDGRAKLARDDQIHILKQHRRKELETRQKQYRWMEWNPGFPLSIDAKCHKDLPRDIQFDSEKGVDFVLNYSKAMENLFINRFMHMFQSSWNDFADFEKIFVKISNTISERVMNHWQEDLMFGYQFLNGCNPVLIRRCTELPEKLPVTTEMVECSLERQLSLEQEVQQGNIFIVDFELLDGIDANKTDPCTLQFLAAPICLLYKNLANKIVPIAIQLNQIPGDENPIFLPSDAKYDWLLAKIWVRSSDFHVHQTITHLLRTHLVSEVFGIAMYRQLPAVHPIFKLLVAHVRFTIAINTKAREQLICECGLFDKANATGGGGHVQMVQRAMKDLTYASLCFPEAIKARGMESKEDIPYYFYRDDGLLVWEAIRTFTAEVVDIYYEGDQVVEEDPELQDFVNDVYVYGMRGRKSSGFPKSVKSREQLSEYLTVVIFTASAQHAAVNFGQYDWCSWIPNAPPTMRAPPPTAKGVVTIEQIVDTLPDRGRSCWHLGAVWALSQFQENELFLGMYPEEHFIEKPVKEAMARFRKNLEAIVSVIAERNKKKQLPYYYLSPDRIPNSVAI
Outline: (§2)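 Human recombinant 5-LOX, 1 unit/reaction, in PBS pH 7.4 containing 1 mM Na2EDTA and 200 μM ATP. Test compound in DMSO incubated 10 min at 4 °C. Reaction started with CaCl2 and arachidonic acid, 10 min at 37 °C, stopped with formic acid. LTB4 measured by ELISA (A405). Screening at 20 μM; ≥3 experiments, duplicate wells.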

[6] = biological target: T5, Polyunsaturated fatty acid 5-lipoxygenase (Homo sapiens) (UniProt P09917); experiment: Inhibition of human recombinant 5-LOX assessed as reduction in leukotriene B4 production at 20 uM pre-incubated for 10 mins before arachidonic acid addition and measured after 10 mins by ELISA
T5 sequence (whole entry): T4 sequence (P09917 whole entry)
Outline: as §2, with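 “(A405). […]” for “(A405).”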

[7] = biological target: T5, Polyunsaturated fatty acid 5-lipoxygenase (Homo sapiens); experiment: Potency index, ratio of IC50 for zileuton to IC50 for test compound fior inhibition of human recombinant 5-LOX assessed as reduction in leukotriene B4 production pre-incubated for 10 mins before arachidonic acid addition and measured after 10 mins by ELISA
THP-1 [8] = experiment: Increase in RNF207 protein expression in human THP1 cells at 2 uM by proteomic analysis relative to untreated control; assay type: ADME, cell-based; conditions: read-out: FC
Outline: (§3)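 THP-1 monocytes in RPMI 1640 with 10% FBS and 2 mM L-glutamine, differentiated to macrophages with phorbol myristate acetate, then 24 h serum-free. Pretreatment 1 h with compound in DMSO (2 μM final) or DMSO alone, then LPS (E. coli 0111:B4, 1.0 μg/mL) for 24 h. Filter-aided trypsin digestion, iTRAQ 4-plex labelling, LC-MS/MS. Five biological replicates pooled per group.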

THP-1 [9] = experiment: Increase in COX2 protein expression in human THP1 cells at 2 uM by proteomic analysis relative to untreated control; assay type: ADME, cell-based; conditions: thp-1, 2 µM; outline: as §3
THP-1 [10] = experiment: Increase in COX2 protein expression in LPS-stimulated human THP1 cells at 2 uM by proteomic analysis relative to untreated control; assay type: functional; outline: as §3
THP-1 [11] = experiment: Inhibition of LPS-induced increase in CXCL1 protein expression in LPS-stimulated human THP1 cells at 2 uM by proteomic analysis relative to untreated control; assay type: functional, cell-based; outline: as §3
THP-1 [12] = experiment: Inhibition of LPS-induced increase in TNFalpha protein expression in LPS-stimulated human THP1 cells at 2 uM by proteomic analysis relative to untreated control; assay type: functional, cell-based; outline: as §3
THP-1 [13] = experiment: Inhibition of LPS-induced increase in CCL5 protein expression in LPS-stimulated human THP1 cells at 2 uM by proteomic analysis relative to untreated control; assay type: functional, cell-based; outline: as §3
THP-1 [14] = experiment: Inhibition of LPS-induced increase in CCL1 protein expression in LPS-stimulated human THP1 cells at 2 uM by proteomic analysis relative to untreated control; assay type: functional, cell-based; outline: as §3
THP-1 [15] = experiment: Inhibition of LPS-induced increase in IL1 protein expression in LPS-stimulated human THP1 cells at 2 uM by proteomic analysis relative to untreated control; assay type: functional, cell-based; outline: as §3
THP-1 [16] = experiment: Increase in TX1B3 protein expression in human THP1 cells at 2 uM by proteomic analysis relative to untreated control; assay type: ADME, cell-based; conditions: read-out: FC; outline: as §3
THP-1 [17] = experiment: Inhibition of LPS-induced decrease in VIP2 protein expression in LPS-stimulated human THP1 cells at 2 uM by proteomic analysis relative to untreated control; assay type: functional, cell-based; outline: as §3

SMILES | IC50 [1] [µM] | inhibition [2] | IC50 [3] [µM] | Ratio IC50 [4] | IC50 [5] [µM] | inhibition [6] | also measured
CC(C)=CCC/C(C)=C/Cc1c(O)cc2c(c1O)C(=O)C[C@@H](c1ccc(O)cc1)O2 [BONANNIONE A] | 6 | Active | 3.7 | 0.62 | – | – | –
COc1cc([C@@H]2CC(=O)c3c(cc4c(c3O)C=CC(C)(CCC=C(C)C)O4)O2)ccc1O (some centres not stated) | 9.5 | Active | 26.3 | 2.8 | – | – | –
CC(C)=CCC/C(C)=C/Cc1c(O)cc2occc(=O)c2c1O | – | – | – | – | 2.46 | Active | –
CC(C)=CCCC1(C)C=Cc2c(cc3c(c2O)C(=O)C[C@@H](c2cc(O)cc(O)c2)O3)O1 (some centres not stated) | – | – | – | – | 0.35 | Active | –
COc1cc([C@@H]2CC(=O)c3c(cc(O)c(C/C=C(\C)CCC=C(C)C)c3O)O2)cc(O)c1OC | 6.4 | Active | 4.2 | 0.66 | – | – | –
COc1cc(C2CC(=O)c3c(cc4c(c3O)C=CC(C)(CCC=C(C)C)O4)O2)cc(OC)c1O (configuration not stated) | – | – | – | – | 0.37 | Active | –
COc1cc([C@@H]2CC(=O)c3c(cc(O)c(C/C=C(\C)CCC=C(C)C)c3O)O2)cc(O)c1O | 10.6 | Active | 3.3 | 0.31 | 0.06 | Active | Ratio IC50 [7]: 10
CC(C)=CCC/C(C)=C/Cc1c(O)cc2c(c1O)C(=O)C[C@@H](c1ccc(O)c(O)c1)O2 [NYMPHAEOL A] | 4.2 | Active | 1.8 | – | 0.05 | Active | fold induction at 2 µM (THP-1 [8]): 2.09; Activity (THP-1 [9]): Non-Toxic; fold change (FC) (THP-1 [10]): 1.55; inhibition (THP-1 [11]): Active; inhibition (THP-1 [12]): Active; inhibition (THP-1 [13]): Active; inhibition (THP-1 [14]): Active; inhibition (THP-1 [15]): Active; fold induction at 2 µM (THP-1 [16]): 1.88; inhibition (THP-1 [17]): Active
COc1cc([C@@H]2CC(=O)c3c(cc(O)c(C/C=C(\C)CCC=C(C)C)c3O)O2)cc(OC)c1O | – | – | – | – | 0.38 | Active | –
